Measurements: ChEMBL document CHEMBL4342467, “Discovery of a Novel Dual-Target Inhibitor of ERK1 and ERK5 That Induces Regulated Cell Death to Overcome Compensatory Mechanism in Specific Tumor Types” (J Med Chem, 2020)
Calls of active or inactive are those of the source. The rule behind the calls is not given here.

What was measured:
[1] = test system: HL-60; assay: Induction of autophagy in human HL60 cells; assay type: functional, cell-based
[2] = Effect on Ras/Raf/MEK/ERK signaling in human MKN74 cells assessed as change in p38 expression at 0.5 uM measured up to 24 hrs by Western blot analysis; assay type: cell-based
How it was run: (§1)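 MKN-74 cells exposed to 0.5 μM for 0, 6, 12 and 24 h. Ras, Raf, p-MEK1/2, MEK1/2, p-JNK, JNK, p-p38 and p38 immunoblotted, with GAPDH as loading control.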

[3] = molecular target: Mitogen-activated protein kinase 7 (Homo sapiens) (UniProt Q13164); assay: Inhibition of ERK5 in human MKN74 cells assessed as reduction in ERK5 phosphorylation at T218/Y220 residue at 0.5 uM measured up to 24 hrs by Western blot analysis; assay type: cell-based
[4] = test system: MKN-74; assay: Antitumor activity against human MKN74 cells xenografted in BALB/c mouse assessed as reduction in tumor weight at 50 mg/kg, po administered once daily for 16 days measured post-last dose; assay type: functional, organism-based
How it was run: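 Female nude mice bearing subcutaneous xenografts (8 per group) received vehicle or 50 mg/kg p.o. once daily for 16 days. Excised tumors weighed and compared with control group.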

[5] = Effect on Ras/Raf/MEK/ERK signaling in human MKN74 cells assessed as change in JNK expression at 0.5 uM measured up to 24 hrs by Western blot analysis; assay type: cell-based; how it was run: as §1
[6] = test system: MKN-74; assay: Induction of autophagy in human MKN74 cells assessed as increase in p62 degradation at 0.5 uM measured after 24 hrs in presence of autophagy inhibitor 3-methyladenine by Western blot analysis; assay type: functional, cell-based
How it was run: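 MKN-74 cells given 0.5 μM for 24 h with or without 3-MA; LC3 and p62 immunoblotted.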

[7] = test system: Mus musculus; assay: In vivo inhibition of ERK5 in BALB/c mouse xenografted with human MKN74 cells assessed as reduction in phosphorylated ERK5 expression at 50 mg/kg, po administered once daily for 16 days measured post-last dose by immunohistochemical analysis; assay type: functional, organism-based
How it was run: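 Tumors excised from control and 50 mg/kg p.o.-treated xenograft mice were immunostained for Ki-67, p-ERK1/2 and p-ERK5. Positive-cell percentage quantified and compared with control.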

[8] = Cmax in Sprague-Dawley rat at 1 mg/kg, iv by LC-MS analysis; assay type: ADME, organism-based; set-up: dose 1 mg/kg, route intravenous; details: in vivo
How it was run: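 Rats, two groups of 3; single i.v. dose 1 mg/kg or oral dose 10 mg/kg. Plasma concentration-time profiles used to derive T1/2, Tmax, Cmax, AUC0-t, AUC0-∞ and oral bioavailability. Data from triplicate testing, ± standard deviation.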

[9] = molecular target: Mitogen-activated protein kinase 3 (Homo sapiens) (UniProt P27361); assay: Inhibition of ERK1 (unknown origin) at 1 uM by Z'-Lyte assay relative to control
Chain of Mitogen-activated protein kinase 3 (Homo sapiens) (P27361 whole entry): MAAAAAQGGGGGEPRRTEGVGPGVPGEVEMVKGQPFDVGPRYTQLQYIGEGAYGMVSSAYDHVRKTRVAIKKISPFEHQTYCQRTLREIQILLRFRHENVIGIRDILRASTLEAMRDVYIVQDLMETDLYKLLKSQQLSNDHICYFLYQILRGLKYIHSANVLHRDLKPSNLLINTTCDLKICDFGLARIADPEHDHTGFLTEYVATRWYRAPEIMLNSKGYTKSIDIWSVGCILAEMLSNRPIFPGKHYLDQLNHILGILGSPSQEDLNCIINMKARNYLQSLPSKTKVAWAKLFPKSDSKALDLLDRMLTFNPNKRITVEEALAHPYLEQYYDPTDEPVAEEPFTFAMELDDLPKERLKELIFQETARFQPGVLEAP

Chain of Mitogen-activated protein kinase 7 (Homo sapiens) (Q13164 2-816 limits assumed): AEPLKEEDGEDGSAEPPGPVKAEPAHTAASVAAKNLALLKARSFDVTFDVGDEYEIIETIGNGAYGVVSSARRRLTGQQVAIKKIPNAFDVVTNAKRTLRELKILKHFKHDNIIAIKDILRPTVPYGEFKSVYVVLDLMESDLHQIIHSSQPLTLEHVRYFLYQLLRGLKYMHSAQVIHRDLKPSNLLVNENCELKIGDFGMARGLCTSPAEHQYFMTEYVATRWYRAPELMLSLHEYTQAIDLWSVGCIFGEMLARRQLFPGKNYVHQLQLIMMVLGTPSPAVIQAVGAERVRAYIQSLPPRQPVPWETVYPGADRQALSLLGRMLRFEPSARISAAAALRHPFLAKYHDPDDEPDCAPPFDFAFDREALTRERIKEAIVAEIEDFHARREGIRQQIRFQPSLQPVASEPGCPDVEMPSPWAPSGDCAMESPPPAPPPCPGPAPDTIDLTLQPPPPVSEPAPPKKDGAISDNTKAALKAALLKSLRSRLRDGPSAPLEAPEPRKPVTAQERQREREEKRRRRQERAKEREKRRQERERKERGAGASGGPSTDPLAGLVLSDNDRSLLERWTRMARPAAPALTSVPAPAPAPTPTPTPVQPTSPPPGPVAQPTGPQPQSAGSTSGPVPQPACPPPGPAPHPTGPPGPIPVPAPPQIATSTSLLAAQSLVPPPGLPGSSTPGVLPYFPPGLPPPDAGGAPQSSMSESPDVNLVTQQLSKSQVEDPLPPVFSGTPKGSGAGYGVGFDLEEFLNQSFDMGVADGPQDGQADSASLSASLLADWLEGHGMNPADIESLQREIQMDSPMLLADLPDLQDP

inhibition [3]: Active | Cmax [8]: 1890 ng/mL | inhibition [9]: 93.5%
Structure (SMILES): NC(=O)c1c(NC(=O)c2ccccc2Cl)sc2c1CCN(C(=S)Nc1ccccc1Cl)C2
Activity [1]: inactive | Activity [2]: inactive | Activity [4]: Active | Activity [5]: inactive | Activity [6]: inactive | inhibition [7]: Active
